Assay results as given in ChEMBL document CHEMBL5030506 (J Med Chem, 2021).
pIC50: −log10 of the molar value. The source made the active and inactive calls. The calls are words filed in the database; no cut-off is given here.

Assays:
[1] = target: Protein arginine N-methyltransferase 6 (Homo sapiens, UniProt Q96LA8); assay: Inhibition of PRMT6 (unknown origin)
[2] = target: Histone-lysine N-methyltransferase KMT5C (Homo sapiens) (UniProt Q86Y97); assay: Inhibition of SUV420H2 (unknown origin) at 1 to 10 uM; conditions: dose 1-10 µM
Procedure, shortened: (§1)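 Part of a 33-methyltransferase selectivity panel covering 8 PRMTs, 21 PKMTs, 3 DNMTs and 1 RNA methyltransferase. Each compound was tested at 1 μM and at 10 μM, with n = 3.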

[3] = target: Histone-lysine N-methyltransferase SUV39H2 (Homo sapiens) (UniProt Q9H5I1); assay: Inhibition of SUV39H2 (unknown origin) at 1 to 10 uM; conditions: dose 1-10 µM; procedure, shortened: as §1
[4] = target: Histone-lysine N-methyltransferase KMT5B (Homo sapiens) (UniProt Q4FZB7); assay: Inhibition of SUV420H1 (unknown origin) at 1 to 10 uM; conditions: dose 1-10 µM; procedure, shortened: as §1
[5] = target: Histone-lysine N-methyltransferase SUV39H1 (Homo sapiens) (UniProt O43463); assay: Inhibition of SUV39H1 (unknown origin) at 1 to 10 uM; conditions: dose 1-10 µM; procedure, shortened: as §1
[6] = target: Histone-lysine N-methyltransferase SETDB1 (Homo sapiens) (UniProt Q15047); assay: Inhibition of SETDB1 (unknown origin) at 1 to 10 uM; conditions: dose 1-10 µM; procedure, shortened: as §1
[7] = target: Histone-lysine N-methyltransferase EHMT2 (Homo sapiens) (UniProt Q96KQ7); assay: Inhibition of G9a (unknown origin) at 1 to 10 uM; conditions: dose 1-10 µM; procedure, shortened: as §1
[8] = target: Histone-lysine N-methyltransferase EHMT1 (Homo sapiens) (UniProt Q9H9B1); assay: Inhibition of GLP (unknown origin) at 1 to 10 uM; conditions: dose 1-10 µM; procedure, shortened: as §1
[9] = target: Protein arginine N-methyltransferase 8 (Homo sapiens) (UniProt Q9NR22); assay: Inhibition of PRMT8 (unknown origin) at 1 to 10 uM; conditions: dose 1-10 µM; procedure, shortened: as §1
[10] = target: Protein arginine N-methyltransferase 5 (Homo sapiens) (UniProt O14744); assay: Inhibition of PRMT5 (unknown origin) at 1 to 10 uM; conditions: dose 1-10 µM; procedure, shortened: as §1
[11] = target: Protein arginine N-methyltransferase 7 (Homo sapiens) (UniProt Q9NVM4); assay: Inhibition of PRMT7 (unknown origin) at 1 to 10 uM; conditions: dose 1-10 µM; procedure, shortened: as §1
[12] = target: Histone-arginine methyltransferase CARM1 (Homo sapiens) (UniProt Q86X55); assay: Inhibition of PRMT4 (unknown origin) at 1 to 10 uM; conditions: dose 1-10 µM; procedure, shortened: as §1
[13] = target: Protein arginine N-methyltransferase 3 (Homo sapiens) (UniProt O60678); assay: Inhibition of PRMT3 (unknown origin) at 1 to 10 uM; conditions: dose 1-10 µM; procedure, shortened: as §1
[14] = target: Protein arginine N-methyltransferase 1 (Homo sapiens) (UniProt Q99873); assay: Inhibition of PRMT1 (unknown origin) at 1 to 10 uM; conditions: dose 1-10 µM; procedure, shortened: as §1
[15] = target: Histone-lysine N-methyltransferase SETD7 (Homo sapiens) (UniProt Q8WTS6); assay: Inhibition of SETD7 (unknown origin) at 1 to 10 uM; conditions: dose 1-10 µM; procedure, shortened: as §1
[16] = target: N-lysine methyltransferase KMT5A (Homo sapiens) (UniProt Q9NQR1); assay: Inhibition of SETD8 (unknown origin) at 1 to 10 uM; conditions: dose 1-10 µM; procedure, shortened: as §1
[17] = target: Histone-lysine N-methyltransferase 2A (Homo sapiens) (UniProt Q03164); assay: Inhibition of MLL1 (unknown origin) at 1 to 10 uM; conditions: dose 1-10 µM; procedure, shortened: as §1
[18] = target: Histone-lysine N-methyltransferase 2C (Homo sapiens) (UniProt Q8NEZ4); assay: Inhibition of MLL3 (unknown origin) at 1 to 10 uM; conditions: dose 1-10 µM; procedure, shortened: as §1
[19] = target: Histone-lysine N-methyltransferase PRDM9 (Homo sapiens) (UniProt Q9NQV7); assay: Inhibition of PRDM9 (unknown origin) at 1 to 10 uM; conditions: dose 1-10 µM; procedure, shortened: as §1
[20] = target: Histone-lysine N-methyltransferase EZH2 (Homo sapiens) (UniProt Q15910); assay: Inhibition of PRC2 (unknown origin) at 1 to 10 uM; conditions: dose 1-10 µM; procedure, shortened: as §1
[21] = target: Histone-lysine N-methyltransferase SETD2 (Homo sapiens) (UniProt Q9BYW2); assay: Inhibition of SETD2 (unknown origin) at 1 to 10 uM; conditions: dose 1-10 µM; procedure, shortened: as §1
[22] = target: N-lysine methyltransferase SMYD2 (Homo sapiens) (UniProt Q9NRG4); assay: Inhibition of SMYD2 (unknown origin) at 1 to 10 uM; conditions: dose 1-10 µM; procedure, shortened: as §1
[23] = target: Histone-lysine N-methyltransferase SMYD3 (Homo sapiens) (UniProt Q9H7B4); assay: Inhibition of SMYD3 (unknown origin) at 1 to 10 uM; conditions: dose 1-10 µM; procedure, shortened: as §1
[24] = target: RNA 5'-monophosphate methyltransferase (Homo sapiens) (UniProt Q7Z5W3); assay: Inhibition of BCDIN3D (unknown origin) at 1 to 10 uM; conditions: dose 1-10 µM; procedure, shortened: as §1
[25] = target: DNA (cytosine-5)-methyltransferase 1 (Homo sapiens) (UniProt P26358); assay: Inhibition of DNMT1 (unknown origin) at 1 to 10 uM; conditions: dose 1-10 µM; procedure, shortened: as §1
[26] = target: DNA (cytosine-5)-methyltransferase 3A (Homo sapiens) (UniProt Q9Y6K1); assay: Inhibition of DNMT3A (unknown origin) at 1 to 10 uM; conditions: dose 1-10 µM; procedure, shortened: as §1
[27] = target: DNA (cytosine-5)-methyltransferase 3B (Homo sapiens) (UniProt Q9UBC3); assay: Inhibition of DNMT3B (unknown origin) at 1 to 10 uM; conditions: dose 1-10 µM; procedure, shortened: as §1
[28] = target: Histone-lysine N-methyltransferase, H3 lysine-79 specific (Homo sapiens) (UniProt Q8TEK3); assay: Inhibition of DOT1L (unknown origin) at 1 to 10 uM; conditions: dose 1-10 µM; procedure, shortened: as §1
[29] = target: Histone-lysine N-methyltransferase ASH1L (Homo sapiens) (UniProt Q9NR48); assay: Inhibition of ASH1L (unknown origin) at 1 to 10 uM; conditions: dose 1-10 µM; procedure, shortened: as §1
[30] = target: Histone-lysine N-methyltransferase, H3 lysine-36 specific (Homo sapiens) (UniProt Q96L73); assay: Inhibition of NSD1 (unknown origin) at 1 to 10 uM; conditions: dose 1-10 µM; procedure, shortened: as §1
[31] = target: Histone-lysine N-methyltransferase NSD2 (Homo sapiens) (UniProt O96028); assay: Inhibition of NSD2 (unknown origin) at 1 to 10 uM; conditions: dose 1-10 µM; procedure, shortened: as §1
[32] = target: Histone-lysine N-methyltransferase NSD3 (Homo sapiens) (UniProt Q9BZ95); assay: Inhibition of NSD3 (unknown origin) at 1 to 10 uM; conditions: dose 1-10 µM; procedure, shortened: as §1
PNT2 = assay: Cytotoxicity against PNT2 cells at up to 10 uM measured after 3 days by CCK8 assay; assay type: cell-based; conditions: human, pnt2, 72 h, time 3 day
Procedure, shortened: (§2)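 Cells (1 × 10^4 per well) were seeded and, after 24 h, exposed for 3 days to serially diluted compound starting at 10 μM. CCK-8 (WST-8) reagent was then added for 4 h at 37 °C, and absorbance was read at 450 nm. Values are the average ± SD of three replicate experiments.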

MCF7 = assay: Cytotoxicity against MCF7 cells at up to 10 uM measured after 3 days by CCK8 assay; assay type: cell-based; conditions: human, mcf7, 72 h, time 3 day; procedure, shortened: as §2
[33] = target: Protein arginine N-methyltransferase 9 (Homo sapiens) (UniProt Q6P2P2); assay: Inhibition of PRMT9 (unknown origin) at 1 to 10 uM; conditions: dose 1-10 µM
HEK-293T [34] = assay: Cytotoxicity against HEK293T cells at 30 uM measured after 20 hrs by Western blot analysis; conditions: human
[35] = Inhibition of PRMT6 mutant 20 (unknown origin) using biotinylated H4(1 to 24) peptide as substrate preincubated for 20 mins in presence of [3H]SAM followed by substrate addition by scintillation proximity assay; design: species or system Homo sapiens
[36] = Inhibition of PRMT6 mutant 19 (unknown origin) using biotinylated H4(1 to 24) peptide as substrate preincubated for 20 mins in presence of [3H]SAM followed by substrate addition by scintillation proximity assay; design: species or system Homo sapiens
[37] = Inhibition of PRMT6 mutant 17 (unknown origin) using biotinylated H4(1 to 24) peptide as substrate preincubated for 20 mins in presence of [3H]SAM followed by substrate addition by scintillation proximity assay; design: species or system Homo sapiens
HEK293T [38] = assay: Inhibition of FLAG-tagged PRMT6 V86K/D88A mutant (unknown origin) expressed in HEK293T assessed as reduction in H3R2me2a level measured after 20 hrs by SDS gel electrophoresis relative to control; assay type: cell-based; conditions: Homo sapiens
Procedure, shortened: (§3)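 HEK293T cells were grown in DMEM with 10% FBS and penicillin/streptomycin. The next day they were transfected with FLAG-PRMT6 or the V86K/D88A mutant (1 μg DNA per well). After 4 h, medium was replaced with titrated compound for 20 h. Cells were lysed in benzonase-containing buffer, SDS was added to 1%, and lysates were western blotted for H3R2me2a or H4R3me2a, total H3/H4 and FLAG, with infrared detection at 800/700 nm.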

HEK293T [39] = assay: Inhibition of FLAG-tagged PRMT6 V86K/D88A mutant (unknown origin) expressed in HEK293T assessed as reduction in H4R3me2a level measured after 20 hrs by SDS gel electrophoresis relative to control; assay type: cell-based; conditions: Homo sapiens; procedure, shortened: as §3
HEK-293T [40] = assay: Cytotoxicity against HEK293T cells at up to 10 uM measured after 3 days by CCK8 assay; assay type: cell-based; conditions: human, 72 h, time 3 day; procedure, shortened: as §2

Protein arginine N-methyltransferase 3 (Homo sapiens), sequence (O60678 2-531 limits assumed): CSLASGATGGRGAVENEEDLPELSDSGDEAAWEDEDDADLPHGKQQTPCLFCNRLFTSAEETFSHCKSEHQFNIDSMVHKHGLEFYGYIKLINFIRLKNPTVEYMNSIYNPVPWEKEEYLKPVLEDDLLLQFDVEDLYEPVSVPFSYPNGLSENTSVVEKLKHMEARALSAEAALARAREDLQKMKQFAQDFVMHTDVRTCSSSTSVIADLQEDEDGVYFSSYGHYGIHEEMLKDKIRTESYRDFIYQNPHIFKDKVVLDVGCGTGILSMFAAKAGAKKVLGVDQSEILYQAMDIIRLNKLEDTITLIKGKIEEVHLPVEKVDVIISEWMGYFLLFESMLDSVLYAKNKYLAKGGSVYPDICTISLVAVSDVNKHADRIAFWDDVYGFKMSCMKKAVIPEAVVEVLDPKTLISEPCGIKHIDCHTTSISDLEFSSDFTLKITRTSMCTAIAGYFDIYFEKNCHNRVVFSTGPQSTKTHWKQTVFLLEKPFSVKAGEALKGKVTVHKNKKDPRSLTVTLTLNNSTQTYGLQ
Histone-arginine methyltransferase CARM1 (Homo sapiens), sequence (Q86X55 whole entry): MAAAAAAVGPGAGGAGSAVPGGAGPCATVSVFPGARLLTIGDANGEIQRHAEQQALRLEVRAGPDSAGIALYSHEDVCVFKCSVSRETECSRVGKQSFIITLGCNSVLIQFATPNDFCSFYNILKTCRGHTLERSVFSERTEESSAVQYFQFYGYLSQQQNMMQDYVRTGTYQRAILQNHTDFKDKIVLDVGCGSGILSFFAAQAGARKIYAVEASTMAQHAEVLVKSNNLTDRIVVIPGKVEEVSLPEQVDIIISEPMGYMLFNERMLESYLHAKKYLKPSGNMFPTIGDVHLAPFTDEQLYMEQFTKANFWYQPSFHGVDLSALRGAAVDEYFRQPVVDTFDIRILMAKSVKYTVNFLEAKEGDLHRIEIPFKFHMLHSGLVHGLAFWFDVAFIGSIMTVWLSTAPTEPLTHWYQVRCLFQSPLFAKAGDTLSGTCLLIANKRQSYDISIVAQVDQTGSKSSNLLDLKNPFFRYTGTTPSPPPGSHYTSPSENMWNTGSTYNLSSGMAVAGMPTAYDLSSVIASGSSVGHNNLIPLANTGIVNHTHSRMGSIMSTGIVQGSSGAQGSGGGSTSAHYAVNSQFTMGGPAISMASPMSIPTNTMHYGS
Histone-lysine N-methyltransferase SUV39H2 (Homo sapiens), sequence (Q9H5I1 whole entry): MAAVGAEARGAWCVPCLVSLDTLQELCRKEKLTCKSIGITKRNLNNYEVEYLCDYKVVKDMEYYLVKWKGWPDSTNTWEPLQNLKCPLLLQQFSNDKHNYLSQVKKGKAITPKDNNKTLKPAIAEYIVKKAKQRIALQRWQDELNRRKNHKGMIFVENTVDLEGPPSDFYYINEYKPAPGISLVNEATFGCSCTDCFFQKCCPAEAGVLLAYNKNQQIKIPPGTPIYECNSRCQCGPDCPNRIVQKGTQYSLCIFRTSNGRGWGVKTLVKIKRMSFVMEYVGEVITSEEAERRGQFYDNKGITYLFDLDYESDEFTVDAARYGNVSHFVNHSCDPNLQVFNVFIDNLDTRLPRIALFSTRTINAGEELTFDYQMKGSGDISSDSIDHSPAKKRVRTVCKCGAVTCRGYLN
Histone-lysine N-methyltransferase, H3 lysine-79 specific (Homo sapiens), sequence (Q8TEK3 whole entry, looked up): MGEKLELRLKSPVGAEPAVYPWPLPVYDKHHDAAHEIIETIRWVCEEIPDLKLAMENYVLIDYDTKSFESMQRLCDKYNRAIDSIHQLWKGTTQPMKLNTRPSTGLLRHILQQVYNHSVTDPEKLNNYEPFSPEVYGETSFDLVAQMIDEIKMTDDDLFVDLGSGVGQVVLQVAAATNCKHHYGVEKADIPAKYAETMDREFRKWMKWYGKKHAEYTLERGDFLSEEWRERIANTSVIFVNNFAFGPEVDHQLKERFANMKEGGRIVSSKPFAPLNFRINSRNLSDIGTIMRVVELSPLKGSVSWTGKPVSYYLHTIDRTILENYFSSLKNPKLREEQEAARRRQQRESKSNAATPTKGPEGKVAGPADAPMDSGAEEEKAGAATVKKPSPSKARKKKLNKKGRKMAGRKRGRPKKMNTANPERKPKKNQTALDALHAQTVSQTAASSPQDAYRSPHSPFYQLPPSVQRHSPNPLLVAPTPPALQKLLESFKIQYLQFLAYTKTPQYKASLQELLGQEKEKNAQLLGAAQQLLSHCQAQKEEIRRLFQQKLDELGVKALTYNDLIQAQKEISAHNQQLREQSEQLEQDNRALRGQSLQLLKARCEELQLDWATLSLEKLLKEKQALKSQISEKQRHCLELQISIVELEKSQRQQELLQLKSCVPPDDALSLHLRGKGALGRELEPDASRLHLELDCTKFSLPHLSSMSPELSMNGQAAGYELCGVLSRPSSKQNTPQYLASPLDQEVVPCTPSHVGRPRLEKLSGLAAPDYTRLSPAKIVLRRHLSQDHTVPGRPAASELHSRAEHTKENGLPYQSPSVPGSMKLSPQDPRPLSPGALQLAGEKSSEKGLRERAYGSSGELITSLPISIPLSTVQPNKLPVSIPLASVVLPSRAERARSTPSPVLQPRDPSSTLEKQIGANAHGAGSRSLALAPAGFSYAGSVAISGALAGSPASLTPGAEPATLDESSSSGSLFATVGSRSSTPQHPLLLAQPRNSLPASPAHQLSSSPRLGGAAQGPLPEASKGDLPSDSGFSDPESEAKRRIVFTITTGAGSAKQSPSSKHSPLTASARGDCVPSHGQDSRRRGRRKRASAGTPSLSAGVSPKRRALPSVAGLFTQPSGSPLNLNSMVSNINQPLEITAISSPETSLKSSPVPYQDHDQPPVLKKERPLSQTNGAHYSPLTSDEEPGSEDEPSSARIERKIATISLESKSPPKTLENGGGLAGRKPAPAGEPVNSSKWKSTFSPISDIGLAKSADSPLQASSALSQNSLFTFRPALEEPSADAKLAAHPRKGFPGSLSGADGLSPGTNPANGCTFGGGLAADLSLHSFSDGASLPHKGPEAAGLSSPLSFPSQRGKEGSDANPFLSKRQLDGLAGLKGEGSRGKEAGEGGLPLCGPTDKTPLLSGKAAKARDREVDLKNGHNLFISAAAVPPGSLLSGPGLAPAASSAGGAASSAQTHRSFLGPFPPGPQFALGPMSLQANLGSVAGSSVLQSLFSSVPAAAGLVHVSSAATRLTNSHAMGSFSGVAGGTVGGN
Protein arginine N-methyltransferase 1 (Homo sapiens), sequence (Q99873 whole entry, looked up): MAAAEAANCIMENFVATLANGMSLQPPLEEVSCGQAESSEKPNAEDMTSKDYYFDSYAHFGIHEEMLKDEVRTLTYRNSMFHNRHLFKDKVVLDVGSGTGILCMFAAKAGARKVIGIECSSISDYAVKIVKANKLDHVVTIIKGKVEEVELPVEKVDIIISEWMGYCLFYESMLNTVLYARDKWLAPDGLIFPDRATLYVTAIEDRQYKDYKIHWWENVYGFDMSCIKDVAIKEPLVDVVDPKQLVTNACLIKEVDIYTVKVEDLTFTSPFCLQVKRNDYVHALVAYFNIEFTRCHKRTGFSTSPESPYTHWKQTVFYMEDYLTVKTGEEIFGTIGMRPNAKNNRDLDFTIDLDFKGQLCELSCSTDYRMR
Histone-lysine N-methyltransferase SMYD3 (Homo sapiens), sequence (Q9H7B4 whole entry): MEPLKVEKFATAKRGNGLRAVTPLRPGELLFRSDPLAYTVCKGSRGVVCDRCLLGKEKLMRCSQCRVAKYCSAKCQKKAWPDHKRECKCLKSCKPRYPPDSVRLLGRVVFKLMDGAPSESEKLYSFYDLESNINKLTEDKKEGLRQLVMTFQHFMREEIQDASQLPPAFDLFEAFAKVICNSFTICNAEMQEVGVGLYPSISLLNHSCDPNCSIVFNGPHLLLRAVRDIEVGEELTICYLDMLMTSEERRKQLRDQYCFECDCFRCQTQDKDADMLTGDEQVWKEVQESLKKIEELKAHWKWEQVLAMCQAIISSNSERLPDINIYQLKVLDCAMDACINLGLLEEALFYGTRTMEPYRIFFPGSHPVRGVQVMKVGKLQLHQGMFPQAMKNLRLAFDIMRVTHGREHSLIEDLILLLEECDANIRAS
Histone-lysine N-methyltransferase SUV39H1 (Homo sapiens), sequence (O43463 whole entry): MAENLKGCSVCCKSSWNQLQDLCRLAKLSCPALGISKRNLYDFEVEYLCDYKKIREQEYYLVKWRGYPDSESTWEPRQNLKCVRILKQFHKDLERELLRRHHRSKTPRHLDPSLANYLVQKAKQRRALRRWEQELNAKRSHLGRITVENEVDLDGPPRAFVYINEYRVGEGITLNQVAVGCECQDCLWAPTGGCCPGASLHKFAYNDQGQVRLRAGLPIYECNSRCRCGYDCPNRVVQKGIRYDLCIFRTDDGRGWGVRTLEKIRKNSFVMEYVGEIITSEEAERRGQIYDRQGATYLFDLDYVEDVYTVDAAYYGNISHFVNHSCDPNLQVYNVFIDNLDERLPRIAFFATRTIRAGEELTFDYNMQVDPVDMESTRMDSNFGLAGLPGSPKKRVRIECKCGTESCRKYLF
Histone-lysine N-methyltransferase EZH2 (Homo sapiens), sequence (Q15910 whole entry, looked up): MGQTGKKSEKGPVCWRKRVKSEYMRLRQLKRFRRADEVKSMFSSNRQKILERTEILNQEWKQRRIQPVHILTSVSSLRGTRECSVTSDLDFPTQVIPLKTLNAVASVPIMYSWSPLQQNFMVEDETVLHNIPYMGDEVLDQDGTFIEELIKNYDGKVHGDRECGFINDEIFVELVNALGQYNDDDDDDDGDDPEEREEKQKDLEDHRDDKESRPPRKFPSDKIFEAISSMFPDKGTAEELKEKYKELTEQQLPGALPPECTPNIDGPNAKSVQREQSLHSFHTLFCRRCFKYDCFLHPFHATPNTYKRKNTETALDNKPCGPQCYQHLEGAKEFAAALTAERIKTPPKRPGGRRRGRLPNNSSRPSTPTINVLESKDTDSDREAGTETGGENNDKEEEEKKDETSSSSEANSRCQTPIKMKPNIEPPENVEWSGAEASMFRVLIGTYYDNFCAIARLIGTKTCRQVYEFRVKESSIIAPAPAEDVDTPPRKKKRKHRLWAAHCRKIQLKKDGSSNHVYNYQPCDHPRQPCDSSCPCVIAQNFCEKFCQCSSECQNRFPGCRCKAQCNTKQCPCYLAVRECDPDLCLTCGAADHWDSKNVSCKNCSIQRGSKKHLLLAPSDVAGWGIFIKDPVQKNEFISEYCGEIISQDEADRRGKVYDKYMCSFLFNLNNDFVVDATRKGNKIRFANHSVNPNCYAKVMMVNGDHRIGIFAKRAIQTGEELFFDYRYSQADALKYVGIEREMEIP

| inhibition [2] | inhibition [3] | inhibition [4] | inhibition [5] | inhibition [6] | inhibition [7] | inhibition [8] | inhibition [9] | inhibition [10] | inhibition [11] | inhibition [12] | inhibition [13] | inhibition [14] | inhibition [15] | inhibition [16] | inhibition [17] | inhibition [18] | inhibition [19] | inhibition [20] | inhibition [21] | SMILES | further results |
| --- | --- | --- | --- | --- | --- | --- | --- | --- | --- | --- | --- | --- | --- | --- | --- | --- | --- | --- | --- | --- | --- |
|  |  |  |  |  |  |  |  |  |  |  |  |  |  |  |  |  |  |  |  | CNCCN1CCC(OCc2ccccc2)CC1 | pIC50 [1]: 7.47 |
| inactive | inactive | inactive | inactive | inactive | inactive | inactive | inactive | inactive | inactive | inactive | inactive | inactive | inactive | inactive | inactive | inactive | inactive | inactive | inactive | Cc1cc(C)cc([C@H]2c3cc(C)ccc3NC(=O)CN2C(=O)c2ccc(Br)s2)c1 | inhibition [22]: inactive; inhibition [23]: inactive; inhibition [24]: inactive; inhibition [25]: inactive; inhibition [26]: inactive; inhibition [27]: inactive; inhibition [28]: inactive; inhibition [29]: inactive; inhibition [30]: inactive; inhibition [31]: inactive; inhibition [32]: inactive; Activity (PNT2): Non-Toxic; Activity (MCF7): Non-Toxic; inhibition [33]: inactive; Activity (HEK-293T [34]): Toxic |
|  |  |  |  |  |  |  |  |  |  |  |  |  |  |  |  |  |  |  |  | Cc1ccc2c(c1)[C@@H](c1ccc(F)cc1)N(C(=O)c1ccc(Br)o1)CC(=O)N2 | pIC50 [35]: 4.39; pIC50 [36]: 4.77; pIC50 [37]: 4.34 |
| inactive | inactive | inactive | inactive | inactive | inactive | inactive | inactive | inactive | inactive | inactive | inactive | inactive | inactive | inactive | inactive | inactive | inactive | inactive | inactive | Cc1cc(C)cc([C@@H]2c3cc(C)ccc3NC(=O)CN2C(=O)c2ccc(Br)s2)c1 | inhibition [22]: inactive; inhibition [23]: inactive; inhibition [24]: inactive; inhibition [25]: inactive; inhibition [26]: inactive; inhibition [27]: inactive; inhibition [28]: inactive; inhibition [29]: inactive; inhibition [30]: inactive; inhibition [31]: inactive; inhibition [32]: inactive; inhibition (HEK293T [38]): 100%; inhibition (HEK293T [39]): 100%; Activity (HEK-293T [40]): Non-Toxic; Activity (PNT2): Non-Toxic; Activity (MCF7): Non-Toxic; inhibition [33]: inactive |
